Data from ChEMBL document CHEMBL4177769, “Highly Selective and Potent Ectonucleotide Pyrophosphatase-1 (NPP1) Inhibitors Based on Uridine 5'-Pα,α-Dithiophosphate Analogues” (J Med Chem, 2018).
Calls of active or inactive are those of the source. The rule behind the calls is not given here.

Legend:
[1] = biological target: T1, Ectonucleotide pyrophosphatase/phosphodiesterase family member 1 (Homo sapiens) (UniProt P22413); assay: Inhibition of human NPP1 at 100 uM using pNP-TMP as substrate preincubated for 3 mins followed by substrate addition measured after 15 mins relative to control
T1 sequence (whole entry): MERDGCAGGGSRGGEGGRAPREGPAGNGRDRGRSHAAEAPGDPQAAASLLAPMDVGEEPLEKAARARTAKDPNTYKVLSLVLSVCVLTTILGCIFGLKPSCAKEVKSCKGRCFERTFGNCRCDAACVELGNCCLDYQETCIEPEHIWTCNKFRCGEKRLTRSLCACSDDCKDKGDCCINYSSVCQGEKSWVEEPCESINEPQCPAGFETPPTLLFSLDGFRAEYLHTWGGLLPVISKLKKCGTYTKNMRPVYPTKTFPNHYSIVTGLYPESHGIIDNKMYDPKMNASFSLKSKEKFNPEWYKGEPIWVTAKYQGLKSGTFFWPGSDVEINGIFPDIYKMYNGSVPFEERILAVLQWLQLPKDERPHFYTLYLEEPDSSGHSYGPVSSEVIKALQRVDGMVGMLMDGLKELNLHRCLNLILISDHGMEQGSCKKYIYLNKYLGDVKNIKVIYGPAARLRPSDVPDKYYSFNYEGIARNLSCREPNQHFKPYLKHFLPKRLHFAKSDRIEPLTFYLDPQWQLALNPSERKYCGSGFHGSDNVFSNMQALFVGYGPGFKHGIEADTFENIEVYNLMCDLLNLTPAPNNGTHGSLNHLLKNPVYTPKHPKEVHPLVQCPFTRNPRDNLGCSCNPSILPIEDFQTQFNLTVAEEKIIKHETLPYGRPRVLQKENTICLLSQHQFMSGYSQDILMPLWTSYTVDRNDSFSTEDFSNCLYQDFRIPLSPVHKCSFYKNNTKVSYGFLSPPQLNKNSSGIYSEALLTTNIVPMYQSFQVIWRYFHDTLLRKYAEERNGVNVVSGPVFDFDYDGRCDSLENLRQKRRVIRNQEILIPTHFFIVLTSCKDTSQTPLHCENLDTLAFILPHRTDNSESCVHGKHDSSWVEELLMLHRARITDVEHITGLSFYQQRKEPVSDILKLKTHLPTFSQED
Procedure, shortened: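 Human NPP1 (4−5 μg) or NPP3 (12−14 μg) cell lysate in mM 1 CaCl2, 140 NaCl, 5 KCl, 50 Tris pH 8.5, 37 °C. Compound at 100 μM, 3 min preincubation, 100 μM pNP-TMP substrate. p-Nitrophenol read at 405 nm after 15 min. Blank with enzyme added at end subtracted. Activity without compound taken as 100%. At least two independent experiments in triplicate.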

[2] = biological target: P2Y purinoceptor 6 (Homo sapiens) (UniProt Q15077); assay: Agonist activity at recombinant human P2RY6 expressed in AD293 cells assessed as increase in intracellular calcium levels by Fluo-4/AM dye-based spectrofluorometer; format: functional, cell-based
Sequence of P2Y purinoceptor 6 (Homo sapiens) (Q15077 whole entry): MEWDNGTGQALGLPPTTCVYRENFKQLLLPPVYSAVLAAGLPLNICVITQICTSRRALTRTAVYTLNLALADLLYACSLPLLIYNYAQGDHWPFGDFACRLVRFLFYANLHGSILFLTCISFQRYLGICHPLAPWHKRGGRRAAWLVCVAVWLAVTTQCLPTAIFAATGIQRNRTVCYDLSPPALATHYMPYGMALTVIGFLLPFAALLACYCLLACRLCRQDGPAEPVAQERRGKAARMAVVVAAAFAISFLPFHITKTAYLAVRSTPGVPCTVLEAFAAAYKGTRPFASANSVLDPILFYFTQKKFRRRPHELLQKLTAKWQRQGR
Procedure, shortened: (§1)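 Human P2Y2, P2Y4 or P2Y6 receptor stably expressed in AD293 cells. Compound at 100 μM. Agonism read as change in intracellular calcium (Δ[Ca2+]i), with UDP or UTP as control.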

[3] = biological target: T2, Ectonucleoside triphosphate diphosphohydrolase 8 (Homo sapiens) (UniProt Q5MY95); assay: Inhibition of human NTPDase8 at 100 uM using ATP as substrate preincubated for 3 mins followed by substrate addition measured after 10 mins by malachite green reagent-based assay
T2 sequence (whole entry): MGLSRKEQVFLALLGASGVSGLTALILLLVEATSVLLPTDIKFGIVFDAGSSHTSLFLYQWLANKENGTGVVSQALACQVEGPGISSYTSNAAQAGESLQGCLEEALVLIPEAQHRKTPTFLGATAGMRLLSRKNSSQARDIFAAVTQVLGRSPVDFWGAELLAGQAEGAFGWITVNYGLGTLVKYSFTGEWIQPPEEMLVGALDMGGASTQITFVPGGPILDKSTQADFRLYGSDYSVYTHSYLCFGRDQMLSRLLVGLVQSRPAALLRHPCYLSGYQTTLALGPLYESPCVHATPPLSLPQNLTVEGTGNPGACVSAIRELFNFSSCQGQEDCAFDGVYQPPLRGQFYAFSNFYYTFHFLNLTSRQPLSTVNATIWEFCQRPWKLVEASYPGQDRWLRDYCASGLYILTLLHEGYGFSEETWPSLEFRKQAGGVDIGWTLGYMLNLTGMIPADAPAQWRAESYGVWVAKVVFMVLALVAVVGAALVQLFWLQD
Procedure, shortened: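 Compound at 100 μM, 3 min preincubation, 100 μM ATP, 10 min. Stopped with malachite green; Pi read at 630 nm. Blank with enzyme added after stop subtracted. Activity with ATP alone taken as 100%.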

[4] = biological target: P2Y purinoceptor 6 (Homo sapiens) (UniProt Q15077); assay: Agonist activity at recombinant human P2RY6 expressed in AD293 cells assessed as increase in intracellular IP1 levels; format: functional, cell-based
Procedure, shortened: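 Human P2Y6 receptor stably expressed in AD293 cells. Compound at 100 μM. Gq activation read as accumulation of inositol 1-phosphate (IP1).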

[5] = biological target: P2Y purinoceptor 4 (Homo sapiens) (UniProt P51582); assay: Agonist activity at recombinant human P2RY4 expressed in AD293 cells assessed as increase in intracellular calcium levels by Fluo-4/AM dye-based spectrofluorometer; format: functional, cell-based; procedure, shortened: as §1
Sequence of P2Y purinoceptor 4 (Homo sapiens) (P51582 whole entry): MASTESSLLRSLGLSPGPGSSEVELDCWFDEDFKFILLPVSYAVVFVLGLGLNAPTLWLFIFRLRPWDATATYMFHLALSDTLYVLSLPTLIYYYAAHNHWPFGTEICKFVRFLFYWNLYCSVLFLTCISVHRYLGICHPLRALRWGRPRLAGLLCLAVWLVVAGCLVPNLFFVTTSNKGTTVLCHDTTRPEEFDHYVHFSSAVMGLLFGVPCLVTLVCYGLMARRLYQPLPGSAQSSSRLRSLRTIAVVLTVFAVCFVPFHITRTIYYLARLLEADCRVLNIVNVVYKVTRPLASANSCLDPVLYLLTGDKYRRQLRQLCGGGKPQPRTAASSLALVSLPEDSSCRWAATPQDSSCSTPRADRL

[6] = Drug metabolism at 2 mM at basic pH after 5 days by 31P NMR method; format: physicochemical; conditions: read-out: Drug metabolism
[7] = Drug metabolism at 2 mM at acidic pH after 5 days by 31P NMR method; format: physicochemical; conditions: read-out: Drug metabolism

O=c1ccn([C@@H]2O[C@H](COP(=S)(S)OP(=O)(O)O)[C@@H](O)[C@H]2O)c(=O)[nH]1 (some centres undefined)
inhibition [1]: 80 to 100%
Activity [2]: Active
inhibition [3]: 15%
Activity [4]: Active
Activity [5]: inactive

O=c1ccn([C@@H]2O[C@H](COP(=S)(S)OP(=O)(O)CP(=O)(O)O)[C@@H](O)[C@H]2O)c(=O)[nH]1 (some centres undefined)
inhibition [1]: 80 to 100%
degraded at 120 h, 2000 µM [6]: 8%
degraded at 120 h, 2000 µM [7]: 2%
Activity [2]: Active
inhibition [3]: 15%
Activity [4]: inactive
Activity [5]: inactive

O=c1ccn([C@@H]2O[C@H](COP(=S)(S)OP(=O)(O)OP(=O)(O)O)[C@@H](O)[C@H]2O)c(=O)[nH]1 (some centres undefined)
inhibition [1]: 100%
degraded at 120 h, 2000 µM [6]: 13%
degraded at 120 h, 2000 µM [7]: 11%
Activity [2]: Active
inhibition [3]: inactive
Activity [4]: Active
Activity [5]: inactive
